Laboratory results from ChEMBL document CHEMBL5705898 (Proc Natl Acad Sci U S A, 2014).
pIC50: −log10 of the molar value.

Columns and labels:
[1] = Stability of compound in cell media by MS-LC analysis; type: physicochemical
[2] = molecular target: Vascular endothelial growth factor receptor 1 (Homo sapiens) (UniProt P17948); test: Inhibition of human FLT-1 kinase (VEGFR1) at 10 uM relative to control
[3] = molecular target: Histamine H1 receptor (Homo sapiens) (UniProt P35367); test: Inhibition of human H1 receptor at 10 uM relative to control
[4] = molecular target: Beta-1 adrenergic receptor (Homo sapiens) (UniProt P08588); test: Inhibition of human beta 1 receptor at 10 uM relative to control
[5] = molecular target: 5-hydroxytryptamine receptor 1A (Homo sapiens) (UniProt P08908); test: Inhibition of human 5-HT1A receptor at 10 uM relative to control
[6] = molecular target: Melanocyte-stimulating hormone receptor (Homo sapiens) (UniProt Q01726); test: Inhibition of MC1 receptor (unknown origin) at 10 uM relative to control
[7] = Inhibition of SETD7 V274E mutant (unknown origin) using biotinylated H3 (1-25) peptide as substrate incubated for 1 hrs in presence of 3H-SAM by radioactivity based assay; design: species or system Homo sapiens
Summary of the method: (§1)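 Scintillation proximity assay on recombinant E. coli-expressed human SETD7(1–366) mutant forms. Read-out was incorporation of the ³H-methyl group from ³H-SAM into histone H3(1–25) peptide, with 2 µM SAM, 2 µM H3(1–25) and 2 nM enzyme. IC50 is given as the mean ± SD of triplicate runs.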

[8] = molecular target: Mu-type opioid receptor (Homo sapiens) (UniProt P35372); test: Inhibition of human mu opioid receptor at 10 uM relative to control
[9] = molecular target: 5-hydroxytryptamine receptor 2B (Homo sapiens) (UniProt P41595); test: Inhibition of human 5-HT2B receptor at 10 uM relative to control
[10] = molecular target: Estrogen receptor (Homo sapiens) (UniProt P03372); test: Inhibition of human ERalpha at 10 uM relative to control
[11] = molecular target: Mitogen-activated protein kinase 14 (Homo sapiens) (UniProt Q16539); test: Inhibition of human P38alpha kinase at 10 uM relative to control
Caspase-3 (Homo sapiens) = Caspase-3 (Homo sapiens) (UniProt P42574); test: Inhibition of human caspase-3 at 10 uM relative to control
[12] = molecular target: Type-1 angiotensin II receptor (Homo sapiens) (UniProt P30556); test: Inhibition of human AT1 receptor at 10 uM relative to control
[13] = molecular target: Sodium-dependent serotonin transporter (Homo sapiens) (UniProt P31645); test: Inhibition of human 5-HT transporter at 10 uM relative to control
[14] = molecular target: Prostaglandin G/H synthase 1 (Homo sapiens) (UniProt P23219); test: Inhibition of human COX1 at 10 uM relative to control
[15] = molecular target: B2 bradykinin receptor (Homo sapiens) (UniProt P30411); test: Inhibition of human B2 receptor at 10 uM relative to control
[16] = molecular target: Glutamate [NMDA] receptor (Homo sapiens) (UniProt Q05586+Q12879+Q13224+O15399+O60391+Q14957+Q8TCU5); test: Inhibition of NMDA receptor (unknown origin) at 10 uM relative to control; type: protein-complex assay
[17] = molecular target: Tyrosine-protein kinase ABL1 (Homo sapiens) (UniProt P00519); test: Inhibition of human Abl kinase at 10 uM relative to control
[18] = molecular target: Melanocortin receptor 4 (Homo sapiens) (UniProt P32245); test: Inhibition of human MC4 at 10 uM relative to control
[19] = molecular target: Glucagon receptor (Homo sapiens) (UniProt P47871); test: Inhibition of human Glucagon receptor at 10 uM relative to control
[20] = molecular target: Tyrosine-protein kinase ZAP-70 (Homo sapiens) (UniProt P43403); test: Inhibition of human ZAP70 kinase at 10 uM relative to control
[21] = molecular target: Neuronal acetylcholine receptor; alpha4/beta2 (Homo sapiens) (UniProt P17787+P43681); test: Inhibition of human N neuronal alpha4 beta2 receptor at 10 uM relative to control; type: protein-complex assay
[22] = molecular target: Alpha-2B adrenergic receptor (Homo sapiens, UniProt P18089); test: Inhibition of human alpha 2B receptor
[23] = molecular target: Vasoactive intestinal polypeptide receptor 1 (Homo sapiens) (UniProt P32241); test: Inhibition of human VPAC1 at 10 uM relative to control
[24] = molecular target: High affinity choline transporter 1 (Homo sapiens) (UniProt Q9GZV3); test: Inhibition of human choline transporter (CHT1) at 10 uM relative to control
[25] = molecular target: Adenosine receptor A1 (Homo sapiens) (UniProt P30542); test: Inhibition of human A1 receptor at 10 uM relative to control
U2OS = test: Cytotoxicity against human U2OS cells assessed as reduction in cell viability at <50 uM by alamar blue assay; type: toxicity, cell-based
[26] = molecular target: Melanin-concentrating hormone receptor 1 (Homo sapiens) (UniProt Q99705); test: Inhibition of human MCH1 receptor at 10 uM relative to control
[27] = molecular target: Oxysterols receptor LXR-beta (Homo sapiens) (UniProt P55055); test: Inhibition of human LXRbeta at 10 uM relative to control
[28] = molecular target: Neprilysin (Homo sapiens) (UniProt P08473); test: Inhibition of human neutral endopeptidase at 10 uM relative to control
[29] = molecular target: Interstitial collagenase (Homo sapiens) (UniProt P03956); test: Inhibition of human MMP-1 at 10 uM relative to control
[30] = molecular target: Prostaglandin F2-alpha receptor (Homo sapiens) (UniProt P43088); test: Inhibition of human FP receptor at 10 uM relative to control
[31] = molecular target: GABA-A receptor; alpha-1/beta-2/gamma-2 (Homo sapiens) (UniProt P14867+P47870+P18507); test: Inhibition of human GABA alpha1/beta2/gamma2 at 10 uM relative to control; type: protein-complex assay
[32] = molecular target: Alpha-1A adrenergic receptor (Homo sapiens) (UniProt P35348); test: Inhibition of human alpha 1A receptor at 10 uM relative to control
Homo sapiens [33] = organism: Homo sapiens; test: Inhibition of human sigma receptor at 10 uM relative to control
[34] = Inhibition of SETD7 D256A mutant (unknown origin) using biotinylated H3 (1-25) peptide as substrate incubated for 1 hrs in presence of 3H-SAM by radioactivity based assay; design: species or system Homo sapiens; summary of the method: as §1
[35] = molecular target: xanthine oxidase (Xanthine dehydrogenase/oxidase) (Homo sapiens, UniProt P47989); test: Inhibition of xanthine oxidase (unknown origin) at 10 uM relative to control
Homo sapiens [36] = organism: Homo sapiens; test: Inhibition of central BZD receptor (unknown origin) at 10 uM relative to control
[37] = molecular target: Histone-lysine N-methyltransferase SETD7 (Homo sapiens) (UniProt Q8WTS6); details: HEK293, dose 10.0 µM

Chain of Mitogen-activated protein kinase 14 (Homo sapiens) (Q16539 whole entry): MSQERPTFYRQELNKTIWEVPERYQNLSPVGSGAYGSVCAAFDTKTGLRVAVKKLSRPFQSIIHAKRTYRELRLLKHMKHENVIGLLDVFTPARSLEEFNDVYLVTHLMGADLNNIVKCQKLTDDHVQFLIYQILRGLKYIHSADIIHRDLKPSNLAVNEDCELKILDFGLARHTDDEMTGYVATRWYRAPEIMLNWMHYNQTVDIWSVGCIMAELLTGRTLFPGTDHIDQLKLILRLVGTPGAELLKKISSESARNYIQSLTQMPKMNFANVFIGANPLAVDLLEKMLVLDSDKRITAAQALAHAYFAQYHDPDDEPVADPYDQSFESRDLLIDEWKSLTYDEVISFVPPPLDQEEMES
Chain of Vascular endothelial growth factor receptor 1 (Homo sapiens) (P17948 whole entry): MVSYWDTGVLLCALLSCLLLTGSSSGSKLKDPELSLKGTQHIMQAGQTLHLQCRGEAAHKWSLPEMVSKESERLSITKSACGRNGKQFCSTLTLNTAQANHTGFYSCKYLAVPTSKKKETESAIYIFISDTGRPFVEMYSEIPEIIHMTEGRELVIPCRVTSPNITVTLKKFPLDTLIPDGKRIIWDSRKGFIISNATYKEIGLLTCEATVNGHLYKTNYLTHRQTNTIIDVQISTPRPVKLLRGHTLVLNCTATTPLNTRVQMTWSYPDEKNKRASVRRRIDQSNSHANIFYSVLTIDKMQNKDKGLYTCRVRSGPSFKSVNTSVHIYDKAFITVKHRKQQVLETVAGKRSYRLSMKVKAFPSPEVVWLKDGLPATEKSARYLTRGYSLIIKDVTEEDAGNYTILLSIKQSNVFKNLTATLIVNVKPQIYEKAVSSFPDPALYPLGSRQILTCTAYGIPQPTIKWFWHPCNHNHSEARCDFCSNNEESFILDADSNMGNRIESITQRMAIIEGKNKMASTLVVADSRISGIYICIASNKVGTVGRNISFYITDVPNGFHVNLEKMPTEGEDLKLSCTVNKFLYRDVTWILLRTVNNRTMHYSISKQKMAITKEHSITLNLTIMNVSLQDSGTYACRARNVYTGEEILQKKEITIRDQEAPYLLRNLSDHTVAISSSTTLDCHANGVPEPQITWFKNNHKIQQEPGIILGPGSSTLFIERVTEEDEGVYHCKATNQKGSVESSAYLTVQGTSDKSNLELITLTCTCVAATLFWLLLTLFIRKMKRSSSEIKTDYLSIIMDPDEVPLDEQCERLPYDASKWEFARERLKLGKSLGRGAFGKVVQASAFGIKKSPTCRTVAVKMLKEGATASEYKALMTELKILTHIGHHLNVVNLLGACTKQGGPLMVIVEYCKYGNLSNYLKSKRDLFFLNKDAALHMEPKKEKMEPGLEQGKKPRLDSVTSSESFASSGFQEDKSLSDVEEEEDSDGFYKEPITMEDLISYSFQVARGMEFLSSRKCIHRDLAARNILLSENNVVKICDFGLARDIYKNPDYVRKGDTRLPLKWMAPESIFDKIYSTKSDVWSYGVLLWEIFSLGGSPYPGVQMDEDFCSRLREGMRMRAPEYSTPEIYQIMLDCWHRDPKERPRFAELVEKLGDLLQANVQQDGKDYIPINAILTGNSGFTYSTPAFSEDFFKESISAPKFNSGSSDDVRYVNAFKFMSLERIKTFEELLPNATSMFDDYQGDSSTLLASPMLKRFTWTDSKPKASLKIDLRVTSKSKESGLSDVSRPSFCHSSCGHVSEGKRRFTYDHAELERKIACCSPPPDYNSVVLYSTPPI
Chain of Estrogen receptor (Homo sapiens) (P03372 whole entry): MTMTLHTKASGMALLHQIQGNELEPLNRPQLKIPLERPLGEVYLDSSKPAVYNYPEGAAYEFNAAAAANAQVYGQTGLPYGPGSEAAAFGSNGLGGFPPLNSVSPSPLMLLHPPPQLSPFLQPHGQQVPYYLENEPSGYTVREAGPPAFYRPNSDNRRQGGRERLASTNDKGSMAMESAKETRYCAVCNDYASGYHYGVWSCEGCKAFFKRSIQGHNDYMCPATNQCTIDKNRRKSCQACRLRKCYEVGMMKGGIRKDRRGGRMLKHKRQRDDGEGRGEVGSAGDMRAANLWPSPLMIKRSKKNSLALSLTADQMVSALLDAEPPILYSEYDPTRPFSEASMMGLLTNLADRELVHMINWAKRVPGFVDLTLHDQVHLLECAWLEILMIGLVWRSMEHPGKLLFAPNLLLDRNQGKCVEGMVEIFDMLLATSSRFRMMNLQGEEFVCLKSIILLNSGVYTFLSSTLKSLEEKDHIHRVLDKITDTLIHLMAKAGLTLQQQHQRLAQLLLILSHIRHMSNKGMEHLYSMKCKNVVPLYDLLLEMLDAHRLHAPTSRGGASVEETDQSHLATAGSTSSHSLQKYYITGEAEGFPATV
Chain of Prostaglandin G/H synthase 1 (Homo sapiens) (P23219 whole entry): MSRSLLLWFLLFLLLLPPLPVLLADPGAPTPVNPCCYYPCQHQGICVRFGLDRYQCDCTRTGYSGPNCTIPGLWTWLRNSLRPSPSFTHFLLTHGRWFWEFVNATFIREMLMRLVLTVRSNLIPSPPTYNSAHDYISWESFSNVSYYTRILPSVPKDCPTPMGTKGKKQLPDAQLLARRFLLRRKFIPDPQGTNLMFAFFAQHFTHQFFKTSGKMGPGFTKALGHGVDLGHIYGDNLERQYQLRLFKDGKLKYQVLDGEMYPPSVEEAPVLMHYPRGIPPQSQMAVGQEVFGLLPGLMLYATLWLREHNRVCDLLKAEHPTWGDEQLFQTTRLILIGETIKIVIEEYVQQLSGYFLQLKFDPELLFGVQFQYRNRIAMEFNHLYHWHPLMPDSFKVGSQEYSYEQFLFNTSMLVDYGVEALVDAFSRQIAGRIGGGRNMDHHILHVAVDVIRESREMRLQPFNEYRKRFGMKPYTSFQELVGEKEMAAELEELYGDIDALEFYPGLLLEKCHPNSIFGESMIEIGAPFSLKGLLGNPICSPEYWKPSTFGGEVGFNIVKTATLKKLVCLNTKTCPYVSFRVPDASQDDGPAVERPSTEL
Chain of Melanocyte-stimulating hormone receptor (Homo sapiens) (Q01726 whole entry, looked up): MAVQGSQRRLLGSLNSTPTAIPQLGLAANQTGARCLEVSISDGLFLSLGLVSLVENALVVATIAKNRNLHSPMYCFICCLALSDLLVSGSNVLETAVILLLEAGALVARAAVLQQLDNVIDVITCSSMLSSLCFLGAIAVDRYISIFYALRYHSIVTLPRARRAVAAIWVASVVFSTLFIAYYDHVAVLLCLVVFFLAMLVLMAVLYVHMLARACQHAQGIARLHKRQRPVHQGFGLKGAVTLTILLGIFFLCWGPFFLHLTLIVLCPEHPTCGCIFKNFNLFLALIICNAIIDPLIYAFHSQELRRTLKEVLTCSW
Chain of 5-hydroxytryptamine receptor 1A (Homo sapiens) (P08908 whole entry): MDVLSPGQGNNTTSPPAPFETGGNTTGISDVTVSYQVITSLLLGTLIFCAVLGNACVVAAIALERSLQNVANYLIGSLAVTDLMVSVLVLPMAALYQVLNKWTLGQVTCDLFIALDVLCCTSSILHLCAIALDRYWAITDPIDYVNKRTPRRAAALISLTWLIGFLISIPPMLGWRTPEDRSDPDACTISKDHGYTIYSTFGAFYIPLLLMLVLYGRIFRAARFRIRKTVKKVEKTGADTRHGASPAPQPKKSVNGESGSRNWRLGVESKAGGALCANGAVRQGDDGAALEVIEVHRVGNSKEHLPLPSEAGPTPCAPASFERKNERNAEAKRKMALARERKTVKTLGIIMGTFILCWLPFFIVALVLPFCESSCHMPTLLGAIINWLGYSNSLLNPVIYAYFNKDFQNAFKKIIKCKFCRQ
Chain of Alpha-1A adrenergic receptor (Homo sapiens) (P35348 whole entry): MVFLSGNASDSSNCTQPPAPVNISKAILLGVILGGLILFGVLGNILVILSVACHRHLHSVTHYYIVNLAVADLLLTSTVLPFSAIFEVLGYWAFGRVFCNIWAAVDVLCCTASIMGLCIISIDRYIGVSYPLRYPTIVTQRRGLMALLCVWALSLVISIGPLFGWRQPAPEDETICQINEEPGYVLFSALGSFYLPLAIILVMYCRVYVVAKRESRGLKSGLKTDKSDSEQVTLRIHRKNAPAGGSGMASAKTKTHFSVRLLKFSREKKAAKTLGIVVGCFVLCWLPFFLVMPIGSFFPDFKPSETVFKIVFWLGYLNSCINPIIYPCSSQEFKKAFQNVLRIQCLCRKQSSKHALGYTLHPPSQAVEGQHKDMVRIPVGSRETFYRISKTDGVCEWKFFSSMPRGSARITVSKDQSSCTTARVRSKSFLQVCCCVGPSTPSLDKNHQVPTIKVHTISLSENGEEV
Chain of Alpha-2B adrenergic receptor (P18089 whole entry): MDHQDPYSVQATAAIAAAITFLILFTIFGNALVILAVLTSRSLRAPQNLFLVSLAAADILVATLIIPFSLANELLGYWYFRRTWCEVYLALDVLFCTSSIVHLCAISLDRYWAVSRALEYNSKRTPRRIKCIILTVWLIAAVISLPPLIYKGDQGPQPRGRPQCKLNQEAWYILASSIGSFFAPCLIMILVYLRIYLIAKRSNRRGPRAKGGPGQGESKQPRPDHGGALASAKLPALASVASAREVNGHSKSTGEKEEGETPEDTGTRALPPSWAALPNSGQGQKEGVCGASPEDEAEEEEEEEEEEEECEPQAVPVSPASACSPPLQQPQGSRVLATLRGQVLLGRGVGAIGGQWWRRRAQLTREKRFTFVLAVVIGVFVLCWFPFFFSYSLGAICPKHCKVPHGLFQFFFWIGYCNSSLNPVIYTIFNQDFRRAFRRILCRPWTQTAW
Chain of Melanocortin receptor 4 (Homo sapiens) (P32245 whole entry): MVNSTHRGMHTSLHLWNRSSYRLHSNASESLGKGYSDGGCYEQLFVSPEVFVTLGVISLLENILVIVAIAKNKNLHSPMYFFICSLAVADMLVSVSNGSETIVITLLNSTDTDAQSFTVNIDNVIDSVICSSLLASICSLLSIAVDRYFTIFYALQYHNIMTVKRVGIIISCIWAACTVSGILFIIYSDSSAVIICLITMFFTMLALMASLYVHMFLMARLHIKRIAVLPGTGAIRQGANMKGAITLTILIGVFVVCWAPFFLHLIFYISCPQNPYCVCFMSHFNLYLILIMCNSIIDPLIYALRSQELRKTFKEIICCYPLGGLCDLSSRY

Structure (SMILES): O=C([C@@H](Cc1cccc(C(F)(F)F)c1)NS(=O)(=O)c1cc(F)c2c(c1)CCNC2)N1CCCC1
- Stability [1]: Stable
- inhibition [2]: 1%
- inhibition [3]: 10%
- inhibition [4]: -6%
- inhibition [5]: 0%
- inhibition [6]: 16%
- pIC50 [7]: 4.97
- inhibition [8]: 47%
- inhibition [9]: 1%
- inhibition [10]: -5%
- inhibition [11]: -6%
- inhibition (Caspase-3 (Homo sapiens)): 2%
- inhibition [12]: 15%
- inhibition [13]: 9%
- inhibition [14]: 4%
- inhibition [15]: 0%
- inhibition [16]: -8%
- inhibition [17]: 15%
- inhibition [18]: 15%
- inhibition [19]: 1%
- inhibition [20]: 13%
- inhibition [21]: -4%
- pIC50 [22]: 5.89
- inhibition [23]: -8%
- inhibition [24]: 9%
- inhibition [25]: -10%
- Activity (U2OS): Non-Toxic
- inhibition [26]: -1%
- inhibition [27]: 5%
- inhibition [28]: -6%
- inhibition [29]: 1%
- inhibition [30]: 3%
- inhibition [31]: -10%
- inhibition [32]: -3%
- inhibition (Homo sapiens [33]): 49%
- pIC50 [34]: 5.92
- inhibition at 10 µM [35]: 4%
- inhibition (Homo sapiens [36]): 11%
- deltaT [37]: 4 °C
